Measured values gathered from unrelated publications.
Lines come from different studies, so protocols differ.
Target: Mitogen-activated protein kinase 15 (MAPK15, Homo sapiens, UniProt Q8TD08)
One construct used (Q8TD08 1-544): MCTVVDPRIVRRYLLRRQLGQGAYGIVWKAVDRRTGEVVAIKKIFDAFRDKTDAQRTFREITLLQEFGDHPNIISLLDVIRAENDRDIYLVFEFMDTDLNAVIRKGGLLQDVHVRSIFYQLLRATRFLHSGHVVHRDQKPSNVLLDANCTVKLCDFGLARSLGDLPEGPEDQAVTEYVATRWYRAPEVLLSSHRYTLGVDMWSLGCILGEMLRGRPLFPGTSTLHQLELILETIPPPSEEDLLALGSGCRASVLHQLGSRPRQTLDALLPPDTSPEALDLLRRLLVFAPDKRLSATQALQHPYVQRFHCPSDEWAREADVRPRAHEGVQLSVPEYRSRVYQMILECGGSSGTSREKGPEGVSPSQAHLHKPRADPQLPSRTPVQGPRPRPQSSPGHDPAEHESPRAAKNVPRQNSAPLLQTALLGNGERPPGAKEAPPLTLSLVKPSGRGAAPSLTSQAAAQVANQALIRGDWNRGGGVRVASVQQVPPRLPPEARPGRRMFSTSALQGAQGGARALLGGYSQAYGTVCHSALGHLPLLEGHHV

SMILES | test | setting | remaining binding [%]
O=C(c1ccc(Nc2ncc(Cl)c(-c3cc4ccccc4s3)n2)cc1)N1CCC(N2CCCC2)CC1 | binding, competition with immobilised ligand | 1 µM | 5.4
O=S(=O)(NC1CCC(c2cc(F)ccc2F)(S(=O)(=O)c2ccc(Cl)cc2)CC1)C(F)(F)F (stereo not shown) | cell-free assay, competition with immobilised ligand | 1 µM | 94
C[C@H]1CCN(c2nccc(-c3cnn4ncccc34)n2)C1 | binding | 1 µM | 74
C[C@H](c1ccc(F)cc1)N(Cc1cccc(C(=O)O)c1)C(=O)c1cnc2ccccc2c1 | cell-free assay, competition with immobilised ligand | 1 µM | 93
N[C@@H]1CCN(c2nccc(-c3cnn4ncccc34)n2)C1 | binding | 1 µM | 97
Nc1ncc2c(n1)-c1c([nH]c3ccc(C#CC4CC4)cc13)CCCC2 | binding, competition with immobilised ligand | 1 µM | 100
CS(=O)(=O)N1CCCC(NC(=O)[C@H](CCC2CCCCC2)NC(=O)c2ccc(CNC(=O)c3cnc4ccccn34)cc2)C1 (stereo partly shown) | cell-free assay, competition with immobilised ligand | 0.1 µM | 100
O=C(c1ccc(Nc2nccc(-c3cc4ccccc4s3)n2)cc1)N1CCC(N2CCCC2)CC1 | binding, competition with immobilised ligand | 1 µM | 49
CC1=C(C#N)C(c2ccc3c(c2)c(NC(=O)c2ccccc2C)nn3C)C(C#N)=C(C)N1 | cell-free assay, competition with immobilised ligand | 1 µM | 89
COc1cnc(Nc2cccc(S(N)(=O)=O)c2)nc1N1CCN(c2ccccc2)CC1 | binding, competition with immobilised ligand | 1 µM | 100
c1cnn2ncc(-c3ccnc(N4CCC45COC5)n3)c2c1 | binding | 1 µM | 71
COc1ncc2cc3ccccc3nc2c1C#N | cell-free assay, competition with immobilised ligand | 5 µM | 91
O=C(NCC1CCOCC1)c1n[nH]cc1NC(=O)c1c(F)cccc1F | binding, competition with immobilised ligand | 1 µM | 79
CN(c1nccc(-c2cnn3ncccc23)n1)C1CC1 | binding | 1 µM | 85
O=C(NCCCN1CCOCC1)c1ccc(Nc2ncc(Cl)c(-c3ccc(Cl)s3)n2)cc1 | binding, competition with immobilised ligand | 1 µM | 1.2
CN(C)c1nccc(-c2cnc3ncccn23)n1 | binding | 1 µM | 50
CSc1cccnc1N1CCN(Cc2nc3ccccc3[nH]2)CC1 | cell-free assay, competition with immobilised ligand | 1 µM | 82
F[C@@H]1CCN(c2nccc(-c3cnn4ncccc34)n2)C1 | binding | 1 µM | 66
CCCCN(CCCC)C(=O)CN1C[C@H](c2cc(OC)c3c(c2)OCO3)[C@@H](C(=O)O)[C@@H]1CC(C)(C)CCC | cell-free assay, competition with immobilised ligand | 1 µM | 100
COc1cnc(Nc2cccc(S(N)(=O)=O)c2)nc1N1CCN(c2ccccc2)C(=O)C1 | binding, competition with immobilised ligand | 1 µM | 100
COc1ccc2cc(OCC3(C(=O)O)CN(C(=O)c4ccc(F)cc4)C3)ccc2c1 | cell-free assay, competition with immobilised ligand | 1 µM | 74
CN(CCCC(F)(F)F)c1nccc(-c2cnn3ncccc23)n1 | binding | 1 µM | 100
